Publication PMC2998342 (Peptides, 2009)
Where no end group is shown, it is not given here. [ ]: non-standard residue; d: D form. Met(O) = CS(=O)CC[C@H](N)C(=O)O

Experiments:
[1] = biological target: human KCa1.1 channel (HSlo) (Homo sapiens, UniProt Q12791); assay: Whole-cell patch clamp inhibition of cloned human KCa1.1; format: cell-based; details: read-out: inhibition of outward current
Summary of the method: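 Whole-cell clamp of HEK293 stably expressing N-terminal Flag-tagged human HSlo. Pipette: KCl/EGTA/Hepes-KOH pH 7.2, 0.5 μM free Ca2+. Bath: NaCl-based pH 7.4. Steps from −80 mV to +100 mV (+10 mV, 100 ms), 5 kHz filter, P/5 leak correction, paxilline-resistant current subtracted. Toxin (50 nM) gravity-perfused; −80→+50 mV pulses every 10 s tracked onset/washout. KI from one-site fit; Kd from kinetic ratio.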

[2] = biological target: KCa1.1 (UniProt Q12791); details: cited from earlier work
KCa1.1, sequence (Q12791 whole entry): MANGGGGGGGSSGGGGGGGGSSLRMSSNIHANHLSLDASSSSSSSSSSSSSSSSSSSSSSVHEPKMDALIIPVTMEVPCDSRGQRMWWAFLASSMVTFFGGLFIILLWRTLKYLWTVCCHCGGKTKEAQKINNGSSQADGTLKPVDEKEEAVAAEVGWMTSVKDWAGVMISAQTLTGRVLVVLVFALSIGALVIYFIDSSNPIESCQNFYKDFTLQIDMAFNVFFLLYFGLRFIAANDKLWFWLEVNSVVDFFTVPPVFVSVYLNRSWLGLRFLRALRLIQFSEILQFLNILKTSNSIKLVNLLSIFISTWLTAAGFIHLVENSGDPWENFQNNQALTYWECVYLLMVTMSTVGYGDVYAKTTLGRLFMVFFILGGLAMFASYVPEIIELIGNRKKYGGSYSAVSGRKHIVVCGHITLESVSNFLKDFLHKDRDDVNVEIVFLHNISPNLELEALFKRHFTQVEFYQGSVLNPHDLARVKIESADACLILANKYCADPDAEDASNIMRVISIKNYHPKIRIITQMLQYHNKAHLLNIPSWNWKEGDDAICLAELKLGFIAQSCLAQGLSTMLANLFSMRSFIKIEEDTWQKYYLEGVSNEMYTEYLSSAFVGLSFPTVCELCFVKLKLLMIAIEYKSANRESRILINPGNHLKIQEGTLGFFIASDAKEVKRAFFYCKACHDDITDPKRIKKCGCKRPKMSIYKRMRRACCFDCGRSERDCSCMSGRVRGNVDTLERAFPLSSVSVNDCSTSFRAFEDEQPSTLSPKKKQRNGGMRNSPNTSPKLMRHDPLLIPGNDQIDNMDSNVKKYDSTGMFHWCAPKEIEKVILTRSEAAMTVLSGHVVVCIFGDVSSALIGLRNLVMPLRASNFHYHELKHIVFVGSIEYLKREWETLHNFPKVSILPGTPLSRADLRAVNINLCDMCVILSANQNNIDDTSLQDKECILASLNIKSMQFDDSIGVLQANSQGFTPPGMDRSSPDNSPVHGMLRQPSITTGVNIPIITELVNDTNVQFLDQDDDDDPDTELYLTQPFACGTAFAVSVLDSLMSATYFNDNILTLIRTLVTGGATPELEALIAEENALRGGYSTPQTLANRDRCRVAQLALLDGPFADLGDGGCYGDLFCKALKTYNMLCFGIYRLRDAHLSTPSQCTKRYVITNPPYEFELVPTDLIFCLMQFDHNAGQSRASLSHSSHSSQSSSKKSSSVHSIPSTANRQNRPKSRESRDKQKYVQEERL

[3] = Biological activity of deprotected IbTx-D19C; details: after selective thiol deprotection using AgBF4; methionine sulfoxide (Met^29)

human KCa1.1 channel (HSlo), sequence (Q12791 whole entry, the tested form may be a part): as the sequence (Q12791 whole entry) above
iberiotoxin, sequence (P24663 whole entry): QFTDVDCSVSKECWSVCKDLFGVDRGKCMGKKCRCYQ

CC(C)(O)[C@H]1O[C@H]2CC[C@@]3(C)[C@@](O)(CC[C@H]4Cc5c([nH]c6ccccc56)[C@@]43C)C2=CC1=O [Paxilline]
inhibition at 1 µM [1]: > 95%

iberiotoxin (from UniProt P24663)
Kd [2]: < 1 nM

IbTx-D19C: biologically inactive form of IbTx-D19C from AgBF4 deprotection of IbTx-D19C-Acm (QFTDVDCSVSKECWSVCKCLFGVDRGKC[Met(O)]GKKCRCYQ; ends and bridges not checked; UniProt P24663 1-37, looked up, variant D19C)
biological activity [3]: biologically inactive
